Laboratory results reported in ChEMBL document CHEMBL1145492, “Comparison of the phosphorylation of 4'-ethynyl 2',3'-dihydro-3'-deoxythymidine with that of other anti-human immunodeficiency virus thymidine analogs” (Antimicrob Agents Chemother, 2007).

Columns and labels:
[1] = target: Nucleoside diphosphate kinase A (Homo sapiens) (UniProt P15531); experiment: Activity of human recombinant nm23H1
In short: (§1)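 Recombinant human nm23-H1 and nm23-H2 (cloned from KB) and PGK (cloned from HepG2). Donor was 2 mM ATP for nm23; for PGK, 1,3-bisphosphoglycerate generated by GAPDH. Specific activity (nmol/min/mg) was normalized per unit (1 μmol ADP→ATP/min) and compared with D4TDP. Mean ± SD, n=3.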

[2] = target: Nucleoside diphosphate kinase B (Homo sapiens) (UniProt P22392); experiment: Activity of human recombinant nm23H2 assessed as conversion of 1 umol of ADP to ATP per min; in short: as §1
Nucleoside diphosphate kinase B (Homo sapiens), sequence (P22392 whole entry): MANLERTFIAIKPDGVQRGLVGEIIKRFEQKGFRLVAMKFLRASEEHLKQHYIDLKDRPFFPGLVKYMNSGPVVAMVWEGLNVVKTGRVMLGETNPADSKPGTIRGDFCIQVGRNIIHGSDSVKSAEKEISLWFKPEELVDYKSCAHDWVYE

[3] = target: Nucleoside diphosphate kinase A (Homo sapiens) (UniProt P15531); experiment: Activity of human recombinant nm23H1 assessed as conversion of 1 umol of ADP to ATP per min; in short: as §1
CCRF-CEM [4] = experiment: Activity of pyruvate kinase from crude human CEM cell extract assessed as conversion of 1 umol of ADP to ATP per min; type: cell-free
In short: (§2)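 CEM cell lysate (NP-40 lysis buffer, desalted on G-50) as enzyme source. Donors: 2 mM ATP for NDPK; 2 mM creatine phosphate for CK; 2 mM phosphoenolpyruvate for PK; for PGK, 1,3-bisphosphoglycerate made in situ by GAPDH. Activity in nmol/min/mg, normalized per unit (1 μmol ADP→ATP/min), then relative to D4TDP.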

CCRF-CEM [5] = experiment: Activity of nucleoside diphosphate kinase from crude human CEM cell extract assessed as conversion of 1 umol of ADP to ATP per min; type: cell-free; in short: as §2
CCRF-CEM [6] = experiment: Activity of 3-phosphoglycerate kinase from crude human CEM cell extract; type: cell-free; in short: as §2
CCRF-CEM [7] = experiment: Activity of 3-phosphoglycerate kinase from crude human CEM cell extract assessed as conversion of 1 umol of ADP to ATP per min; type: cell-free; in short: as §2
Homo sapiens [8] = organism: Homo sapiens; experiment: Activity of human recombinant 3-phosphoglycerate kinase; in short: as §1
[9] = target: Nucleoside diphosphate kinase B (Homo sapiens) (UniProt P22392); experiment: Activity of human recombinant nm23H2; in short: as §1
CCRF-CEM [10] = experiment: Activity of pyruvate kinase from crude human CEM cell extract; type: cell-free; in short: as §2
CCRF-CEM [11] = experiment: Activity of nucleoside diphosphate kinase from crude human CEM cell extract; type: cell-free; in short: as §2
Homo sapiens [12] = organism: Homo sapiens; experiment: Activity of human recombinant 3-phosphoglycerate kinase assessed as conversion of 1 umol of ADP to ATP per min; in short: as §1
CCRF-CEM [13] = experiment: Activity of creatine kinase from crude human CEM cell extract; type: cell-free; in short: as §2
[14] = target: Nucleoside diphosphate kinase A (Homo sapiens) (UniProt P15531); experiment: Activity of human recombinant nm23H1 assessed as phosphorylation efficiency relative to 4-ethynyl D4TDP; details: in the assay text read “relative to D4TDP” for “relative to 4-ethynyl D4TDP”; in short: as §1
Homo sapiens [15] = organism: Homo sapiens; experiment: Activity of human recombinant 3-phosphoglycerate kinase assessed as phosphorylation efficiency relative to 4-ethynyl D4TDP; details: in the assay text read “relative to D4TDP” for “relative to 4-ethynyl D4TDP”; in short: as §1
[16] = target: Nucleoside diphosphate kinase B (Homo sapiens) (UniProt P22392); experiment: Activity of human recombinant nm23H2 assessed as phosphorylation efficiency relative to 4-ethynyl D4TDP; details: in the assay text read “relative to D4TDP” for “relative to 4-ethynyl D4TDP”; in short: as §1
CCRF-CEM [17] = experiment: Activity of nucleoside diphosphate kinase from crude human CEM cell extract assessed as phosphorylation efficiency relative to D4TDP; type: cell-free; in short: as §2
CCRF-CEM [18] = experiment: Activity of 3-phosphoglycerate kinase from crude human CEM cell extract assessed as phosphorylation efficiency relative to D4TDP
CCRF-CEM [19] = experiment: Activity of 3-phosphoglycerate kinase from crude human CEM cell extract assessed as phosphorylation efficiency relative to 4-ethynyl D4TDP; details: in the assay text read “relative to D4TDP” for “relative to 4-ethynyl D4TDP”; in short: as §2
[20] = target: T1, Thymidylate kinase (Homo sapiens) (UniProt P23919); experiment: Ratio of Kcat to Km of human recombinant TMPK relative to […]
T1 sequence (whole entry): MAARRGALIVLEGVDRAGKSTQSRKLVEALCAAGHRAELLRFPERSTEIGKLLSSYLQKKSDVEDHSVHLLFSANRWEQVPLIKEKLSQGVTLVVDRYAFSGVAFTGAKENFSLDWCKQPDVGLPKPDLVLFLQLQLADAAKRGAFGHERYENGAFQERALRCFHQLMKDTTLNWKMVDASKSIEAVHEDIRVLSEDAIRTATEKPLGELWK
In short: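 Substrate ranges were TMP 6.25–100 μM and analog MPs 6.25–250 μM. Reactions were stopped at various times with TCA and neutralized with trioctylamine/trichlorotrifluoroethane. Km and kcat came from Lineweaver-Burk plots. Relative efficiency is kcat/Km with D4TMP as 100%. Mean ± SD of three experiments.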

[21] = target: T1, Thymidylate kinase (Homo sapiens); experiment: Ratio of Kcat to Km of human recombinant TMPK relative to D4TMP
[22] = target: T1, Thymidylate kinase (Homo sapiens); experiment: Activity of TMPK in human CEM cells assessed as level of triphosphate metabolites per 10^6 cells at 2 uM after 12 hrs; type: cell-based; details: CCRF-CEM
In short: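 CEM cells at 10^6/ml in RPMI/10% FBS were exposed to 2 μM radiolabeled nucleoside (75 mCi/mmol) for 12 h. Cells were washed in cold PBS with 20 μM dipyridamole and extracted with 15% TCA on ice for 15 min. Extracts were neutralized with trioctylamine/trichlorotrifluoroethane (45:55). MP, DP and TP were resolved by HPLC, and radioactivity was converted to pmol/10^6 cells. Two independent experiments.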

Nucleoside diphosphate kinase A (Homo sapiens), sequence (P15531 whole entry): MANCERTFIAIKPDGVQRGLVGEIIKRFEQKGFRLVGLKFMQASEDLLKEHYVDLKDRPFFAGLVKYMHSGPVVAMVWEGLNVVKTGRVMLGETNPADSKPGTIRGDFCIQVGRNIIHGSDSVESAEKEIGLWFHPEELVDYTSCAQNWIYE

`Cc1cn([C@H]2C=C[C@@H](COP(=O)(O)OP(=O)(O)O)O2)c(=O)[nH]c1=O` gave an Activity [1] of 1500 nmol/min/mg, an Activity [2] of 1.2 nmol and an Activity [3] of 1.2 nmol. The Activity (CCRF-CEM [4]) was 99 nmol, the Activity (CCRF-CEM [5]) was 0.42 nmol and the Activity (CCRF-CEM [6]) was 4.2 nmol/min/mg. It also gave an Activity (CCRF-CEM [7]) of 0.4 nmol, an Activity (Homo sapiens [8]) of 10 nmol/min/mg and an Activity [9] of 1700 nmol/min/mg. It also gave an Activity (CCRF-CEM [10]) of 0.35 nmol/min/mg, an Activity (CCRF-CEM [11]) of 1.1 nmol/min/mg and an Activity (Homo sapiens [12]) of 0.0037 nmol.
With `Nc1ncnc2c1ncn2[C@@H]1O[C@H](COP(=O)(O)OP(=O)(O)O)[C@@H](O)[C@H]1O` the Activity (CCRF-CEM [6]) was 10600 nmol/min/mg, the Activity (CCRF-CEM [13]) was 2.5 nmol/min/mg and the Activity (CCRF-CEM [10]) was 3.6 nmol/min/mg. The Activity (CCRF-CEM [11]) was 2500 nmol/min/mg.
`Cc1cn([C@H]2C[C@H](O)[C@@H](COP(=O)(O)OP(=O)(O)O)O2)c(=O)[nH]c1=O` was tested, and the Activity [14] was 89000%, the Activity (Homo sapiens [15]) was 1300% and the Activity [1] was 1.3e+06 nmol/min/mg. For the same compound, the Activity [16] was 83000%, the Activity [2] was 1000 nmol and the Activity (CCRF-CEM [17]) was 260000%. The Activity [3] was 1000 nmol, the Activity (CCRF-CEM [5]) was 1100 nmol and the Activity (CCRF-CEM [6]) was 21 nmol/min/mg. The Activity (CCRF-CEM [7]) was 2 nmol, the Activity (Homo sapiens [8]) was 137 nmol/min/mg and the Activity [9] was 1.4e+06 nmol/min/mg. For the same compound, the Activity (CCRF-CEM [18]) was 490%, the Activity (CCRF-CEM [11]) was 2700 nmol/min/mg and the Activity (Homo sapiens [12]) was 0.049 nmol.
For `Cc1cn([C@@H]2C[C@H](N=[N+]=[N-])[C@@H](COP(=O)(O)OP(=O)(O)O)O2)c(=O)[nH]c1=O`, the Activity [14] was 7.2%, the Activity (Homo sapiens [15]) was 135% and the Activity [1] was 107 nmol/min/mg. The Activity [16] was 7.6%, the Activity [2] was 0.1 nmol and the Activity (CCRF-CEM [17]) was 1.7%. The Activity [3] was 0.08 nmol, the Activity (CCRF-CEM [5]) was 0.007 nmol and the Activity (CCRF-CEM [6]) was 0.26 nmol/min/mg. It also gave an Activity (CCRF-CEM [7]) of 0.025 nmol, an Activity (Homo sapiens [8]) of 14 nmol/min/mg and an Activity [9] of 131 nmol/min/mg. The Activity (CCRF-CEM [11]) was 0.018 nmol/min/mg, the Activity (CCRF-CEM [19]) was 6.2% and the Activity (Homo sapiens [12]) was 0.005 nmol.
`C#C[C@@]1(COP(=O)(O)O)C=C[C@H](n2cc(C)c(=O)[nH]c2=O)O1` showed an Activity [20] of 8.8%.
For `Cc1cn([C@H]2C[C@H](O)[C@@H](COP(=O)(O)O)O2)c(=O)[nH]c1=O`, the Activity [21] was 5600%.
`Cc1cn([C@H]2C[C@H](N=[N+]=[N-])[C@@H](CO)O2)c(=O)[nH]c1=O` was tested, and the Activity [22] was 0.27 pmol.
`Cc1cn([C@H]2C[C@H](N=[N+]=[N-])[C@@H](COP(=O)(O)O)O2)c(=O)[nH]c1=O` showed an Activity [21] of 59%.
